From ChEMBL document CHEMBL5634095, “Design, synthesis and evaluation of novel pyrimidinylaminothiophene derivatives as FGFR1 inhibitors against human glioblastoma multiforme” (Eur J Med Chem, 2023)
Calls of active or inactive are those of the source. No cut-off for these calls is given here.

Tests used:
U-87 MG [1] = assay: Antiproliferative activity against human U-87 MG cells incubated for 48 hrs by MTT assay
U-87 MG [2] = assay: Inhibition of colony formation in human U-87MG cells
NIH3T3 = assay: Cytotoxicity against mouse NIH/3T3 cells incubated for 48 hrs by MTT assay; assay type: toxicity, cell-based; details: nih3t3, 48 h
[3] = Cmax in rat at 52.5 mg/kg, po measured upto 48 hrs by LC analysis; assay type: ADME, organism-based; details: in vivo
In short: (§1)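 Rats (n=5) dosed orally once with 52.5 mg/kg, dispersed in sodium carboxymethyl cellulose. Plasma separated at 1200×g, deproteinated with acetonitrile, then analysed by UHPLC on a C18 column with a methanol/formic acid eluent.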

[4] = Tmax in rat at 52.5 mg/kg, po measured upto 48 hrs by LC analysis; assay type: ADME, organism-based; details: in vivo; in short: as §1
[5] = Terminal half-life in rat at 52.5 mg/kg, po measured upto 48 hrs by LC analysis; assay type: ADME, organism-based; details: in vivo, read-out: beta t1/2 (converted); in short: as §1
[6] = AUC in rat at 52.5 mg/kg, po measured upto 48 hrs by LC analysis; assay type: ADME, organism-based; details: in vivo; in short: as §1
U-87 MG [7] = assay: Antitumor activity against human U-87 MG cells implanted in nude mouse assessed as reduction in Ki67 expression at 50 mg/kg/day, po administered 5 times a week for 4 weeks by IHC analysis; assay type: functional, U-87MG ATCC; design: scale not given: the % may be the effect or the level left
U-87 MG [8] = assay: Antitumor activity against human U-87 MG cells implanted in nude mouse assessed as reduction in Ki67 expression at 75 mg/kg/day, po administered 5 times a week for 4 weeks by IHC analysis; assay type: functional, U-87MG ATCC; design: scale not given: the % may be the effect or the level left
U-87 MG [9] = assay: Antitumor activity against human U-87 MG cells implanted in nude mouse assessed as reduction in CD31 expression at 50 mg/kg/day, po administered 5 times a week for 4 weeks by IHC analysis; assay type: functional, U-87MG ATCC; design: scale not given: the % may be the effect or the level left
U-87 MG [10] = assay: Antitumor activity against human U-87 MG cells implanted in nude mouse assessed as reduction in CD31 expression at 75 mg/kg/day, po administered 5 times a week for 4 weeks by IHC analysis; assay type: functional, U-87MG ATCC; design: scale not given: the % may be the effect or the level left
U-87 MG [11] = assay: Induction of cell cycle arrest in human U-87 MG cells assessed as increase in G2/M phase cell population at 0.3 uM incubated for 48 hrs by PI staining based flow cytometry analysis (reference value: 14.5 %); assay type: functional, U-87MG ATCC
U-87 MG [12] = assay: Induction of cell cycle arrest in human U-87 MG cells assessed as increase in G2/M phase cell population at 1 uM incubated for 48 hrs by PI staining based flow cytometry analysis (reference value: 14.5 %); assay type: functional, U-87MG ATCC
U-87 MG [13] = assay: Induction of cell cycle arrest in human U-87 MG cells assessed as increase in G2/M phase cell population at 3 uM incubated for 48 hrs by PI staining based flow cytometry analysis (reference value: 14.5 %); assay type: functional, U-87MG ATCC
U-87 MG [14] = assay: Induction of cell cycle arrest in human U-87 MG cells assessed as decrease in G0 phase cell population at 0.3 uM incubated for 48 hrs by PI staining based flow cytometry analysis (reference value: 71.6 %); assay type: functional, U-87MG ATCC; design: scale not given: the % may be the effect or the level left
U-87 MG [15] = assay: Induction of cell cycle arrest in human U-87 MG cells assessed as decrease in G0 phase cell population at 1 uM incubated for 48 hrs by PI staining based flow cytometry analysis (reference value: 71.6 %); assay type: functional, U-87MG ATCC; design: scale not given: the % may be the effect or the level left
U-87 MG [16] = assay: Induction of cell cycle arrest in human U-87 MG cells assessed as decrease in G0 phase cell population at 3 uM incubated for 48 hrs by PI staining based flow cytometry analysis (reference value: 71.6 %); assay type: functional, U-87MG ATCC; design: scale not given: the % may be the effect or the level left
U-87 MG [17] = assay: Anti-invasive activity against human U-87 MG cells assessed as reduction in number of cells at upper well at 0.3 uM incubated for 24 hrs by crystal violet staining based inverted microscope analysis; assay type: functional, U-87MG ATCC
In short: (§2)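 Transwell top chambers coated with Matrigel (1:9 in serum-free DMEM). U-87 MG cells pretreated 20 min with 0.1% DMSO or compound, seeded at 1×10^4 cells/well, with complete medium below. After 24 h, non-invading cells removed and the rest fixed in paraformaldehyde, stained with 0.1% crystal violet, imaged at ×100 in six random fields and counted.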

U-87 MG [18] = assay: Anti-invasive activity against human U-87 MG cells assessed as reduction in number of cells at upper well at 3 uM incubated for 24 hrs by crystal violet staining based inverted microscope analysis; assay type: functional, U-87MG ATCC; in short: as §2
HUVEC [19] = assay: Anti-angiogenesis activity in HUVEC assessed as reduction in tube formation at 0.1 uM incubated for 24 hrs by matrigel based light microscopic analysis; assay type: functional, Homo sapiens; design: scale not given: the % may be the effect or the level left
HUVEC [20] = assay: Anti-angiogenesis activity in HUVEC assessed as reduction in tube formation at 0.5 uM incubated for 24 hrs by matrigel based light microscopic analysis; assay type: functional, Homo sapiens; design: scale not given: the % may be the effect or the level left
HUVEC [21] = assay: Anti-angiogenesis activity in HUVEC assessed as reduction in tube formation at 2 uM incubated for 24 hrs by matrigel based light microscopic analysis; assay type: functional, Homo sapiens; design: scale not given: the % may be the effect or the level left
Mus musculus = species on record: Mus musculus; details: dose 50-75 mg/kg/day, route po, time 4.0 weeks

Question: For `CNC(=O)c1ccsc1Nc1nc(Nc2ccc(N3CCC(N4CCCCC4)CC3)cc2)ncc1C(F)(F)F`, which IC50 (U-87 MG [1]) is on record?
Answer: 2.77 µM

Question: Which IC50 (U-87 MG [1]) does the source give for `CNC(=O)c1ccsc1Nc1nc(Nc2ccc(N3CCN(CCO)CC3)cc2)ncc1C(F)(F)F` here?
Answer: 3.71 µM

Question: With `CNC(=O)c1ccsc1Nc1nc(Nc2ccc(CS(=O)(=O)N3CCOCC3)cc2)ncc1C(F)(F)F` as the compound, how does the IC50 (U-87 MG [1]) read?
Answer: 18.9 µM

Question: For `CNC(=O)c1cc(C(C)(C)C)sc1Nc1nc(Nc2ccc(N3CCOCC3)cc2)ncc1C(F)(F)F`, which IC50 (U-87 MG [1]) is on record?
Answer: > 50 µM

Question: For `CNC(=O)c1ccsc1Nc1nc(Nc2ccc(OCCN3CCOCC3)cc2)ncc1C(F)(F)F`, which IC50 (U-87 MG [1]) is on record?
Answer: 12 µM

Question: For `CNC(=O)c1ccsc1Nc1nc(Nc2cccc(N3CCOCC3)c2)ncc1C(F)(F)F`, which IC50 (U-87 MG [1]) is on record?
Answer: 19.2 µM

Question: Which IC50 (U-87 MG [1]) does the source give for `CNC(=O)c1ccsc1Nc1nc(Nc2ccc(N3CCC(N4CCOCC4)CC3)cc2)ncc1C` here?
Answer: 11.6 µM

Question: Which IC50 (U-87 MG [1]) does the source give for `CNC(=O)c1ccsc1Nc1nc(Nc2ccc(N3CCC(N4CCOCC4)CC3)cc2)ncc1Br` here?
Answer: 30.1 µM

Question: For `CNC(=O)c1ccsc1Nc1nc(Nc2ccc(CCN3CCS(=O)(=O)CC3)cc2)ncc1C(F)(F)F`, which IC50 (U-87 MG [1]) is on record?
Answer: 12.4 µM

Question: For `CNC(=O)c1ccsc1Nc1nc(Nc2ccc(N3CCC(N4CCOCC4)CC3)cc2)ncc1C(F)(F)F`, which IC50 (U-87 MG [1]) is on record?
Answer: 2.38 µM

Question: And the IC50 (U-87 MG [2])?
Answer: 0.12 µM

Question: And the Activity (NIH3T3)?
Answer: Non-Toxic

Question: What about the Cmax [3] of the same compound?
Answer: 3900 ng/mL

Question: And the Tmax [4]?
Answer: 4.4 h

Question: What about the half-life [5] of the same compound?
Answer: 14.3 h

Question: What about the AUC at 48 h [6] of the same compound?
Answer: 71500 ng·h/mL

Question: What about the Activity (U-87 MG [7]) of the same compound?
Answer: 38.4%

Question: And the Activity (U-87 MG [8])?
Answer: 62%

Question: And the Activity (U-87 MG [9])?
Answer: 78.9%

Question: And the Activity (U-87 MG [10])?
Answer: 37.5%

Question: And the Activity (U-87 MG [11])?
Answer: 56.8%

Question: And the Activity (U-87 MG [12])?
Answer: 79.4%

Question: What about the Activity (U-87 MG [13]) of the same compound?
Answer: 86.8%

Question: What about the Activity (U-87 MG [14]) of the same compound?
Answer: 34.4%

Question: And the Activity (U-87 MG [15])?
Answer: 16.6%

Question: What about the Activity (U-87 MG [16]) of the same compound?
Answer: 9.36%

Question: What about the Activity (U-87 MG [17]) of the same compound?
Answer: 71

Question: What about the Activity (U-87 MG [18]) of the same compound?
Answer: 24

Question: And the Activity (HUVEC [19])?
Answer: 10.4%

Question: What about the Activity (HUVEC [20]) of the same compound?
Answer: 59.7%

Question: And the Activity (HUVEC [21])?
Answer: 81%

Question: What about the inhibition (Mus musculus) of the same compound?
Answer: Active

Question: Which IC50 (U-87 MG [1]) does the source give for `CNC(=O)c1ccsc1Nc1nc(Nc2ccc(N3CCOCC3)cc2)ncc1C(F)(F)F` here?
Answer: > 50 µM

Question: With `CNC(=O)c1ccsc1Nc1nc(Nc2ccc(N3CCC(N4CCOCC4)CC3)cc2)ncc1Cl` as the compound, how does the IC50 (U-87 MG [1]) read?
Answer: 4.25 µM

Question: With `CNC(=O)c1cc(-c2ccccc2)sc1Nc1nc(Nc2ccc(N3CCOCC3)cc2)ncc1C(F)(F)F` as the compound, how does the IC50 (U-87 MG [1]) read?
Answer: 23.2 µM

Question: With `COc1cc(CCc2cc(NC(=O)c3ccc(N4C[C@@H](C)N[C@@H](C)C4)cc3)n[nH]2)cc(OC)c1` [FEXAGRATINIB] as the compound, how does the IC50 (U-87 MG [1]) read?
Answer: 25.4 µM
